In series [1] the target is Dipeptidyl peptidase 2 (Rattus norvegicus, UniProt Q9EPB1). The series can be described thus: Inhibition of rat kidney DPP2 after 60 mins. The procedure, abridged: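 Rat kidney DPP-2, partially purified, preincubated with compound (DMSO) for 20 min at room temperature in […] buffer pH 5.5. Reaction started with H-Lys-Ala-pNA, added at 1 mmol/L, and run 60 min at 37 °C. A405 read at start and end against substrate-only and no-compound wells. IC50 from concentration-response curves, mean with 95% CI (n = 3).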
Dipeptidyl peptidase 2, sequence (Q9EPB1 whole entry): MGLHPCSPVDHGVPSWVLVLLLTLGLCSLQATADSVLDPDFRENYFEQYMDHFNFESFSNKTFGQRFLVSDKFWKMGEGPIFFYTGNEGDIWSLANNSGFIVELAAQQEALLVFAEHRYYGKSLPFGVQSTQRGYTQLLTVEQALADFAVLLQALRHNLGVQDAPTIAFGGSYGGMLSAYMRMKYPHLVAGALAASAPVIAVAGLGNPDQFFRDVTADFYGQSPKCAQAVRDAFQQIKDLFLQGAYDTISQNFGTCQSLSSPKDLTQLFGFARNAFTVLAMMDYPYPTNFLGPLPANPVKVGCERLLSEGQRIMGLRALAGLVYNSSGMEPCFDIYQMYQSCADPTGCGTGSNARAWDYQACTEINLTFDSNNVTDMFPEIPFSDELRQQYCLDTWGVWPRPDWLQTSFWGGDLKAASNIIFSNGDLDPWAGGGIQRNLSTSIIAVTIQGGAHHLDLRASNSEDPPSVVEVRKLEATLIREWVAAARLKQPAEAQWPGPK

The target in series [2] is Dipeptidyl peptidase 8 (Homo sapiens, UniProt Q6V1X1). The series can be described thus: Inhibition of FLAG-tagged human DPP8 expressed in human 293F cells after 90 mins. In kind it is cell-based.
Dipeptidyl peptidase 8, sequence (Q6V1X1 whole entry): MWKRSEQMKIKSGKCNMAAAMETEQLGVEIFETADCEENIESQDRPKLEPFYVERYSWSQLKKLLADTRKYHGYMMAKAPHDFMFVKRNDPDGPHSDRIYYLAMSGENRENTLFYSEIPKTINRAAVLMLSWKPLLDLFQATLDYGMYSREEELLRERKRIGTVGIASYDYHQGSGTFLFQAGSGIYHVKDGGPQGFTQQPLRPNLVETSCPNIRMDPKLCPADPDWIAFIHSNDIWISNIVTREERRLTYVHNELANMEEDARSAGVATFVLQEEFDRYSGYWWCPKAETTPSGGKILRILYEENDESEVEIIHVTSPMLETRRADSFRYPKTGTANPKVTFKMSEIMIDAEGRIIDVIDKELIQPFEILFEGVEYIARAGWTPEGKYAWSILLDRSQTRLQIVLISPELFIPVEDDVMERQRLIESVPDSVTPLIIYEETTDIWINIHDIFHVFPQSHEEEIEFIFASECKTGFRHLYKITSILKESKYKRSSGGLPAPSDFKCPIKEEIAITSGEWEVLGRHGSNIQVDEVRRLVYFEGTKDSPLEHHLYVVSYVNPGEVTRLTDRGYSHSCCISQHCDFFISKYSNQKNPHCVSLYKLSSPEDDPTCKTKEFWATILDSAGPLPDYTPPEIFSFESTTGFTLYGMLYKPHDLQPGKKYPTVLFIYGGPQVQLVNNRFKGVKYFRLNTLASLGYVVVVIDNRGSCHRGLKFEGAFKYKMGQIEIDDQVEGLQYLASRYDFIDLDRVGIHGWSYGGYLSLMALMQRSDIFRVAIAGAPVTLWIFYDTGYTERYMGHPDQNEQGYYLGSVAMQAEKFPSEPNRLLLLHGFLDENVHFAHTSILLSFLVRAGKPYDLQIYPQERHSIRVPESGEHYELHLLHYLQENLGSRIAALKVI
For series [3], the target named is Dipeptidyl peptidase 9 (Homo sapiens, UniProt Q86TI2). The series can be described thus: Inhibition of FLAG-tagged human DPP9 expressed in human 293F cells after 90 mins. Type of series: cell-based.
Dipeptidyl peptidase 9, sequence (Q86TI2 whole entry): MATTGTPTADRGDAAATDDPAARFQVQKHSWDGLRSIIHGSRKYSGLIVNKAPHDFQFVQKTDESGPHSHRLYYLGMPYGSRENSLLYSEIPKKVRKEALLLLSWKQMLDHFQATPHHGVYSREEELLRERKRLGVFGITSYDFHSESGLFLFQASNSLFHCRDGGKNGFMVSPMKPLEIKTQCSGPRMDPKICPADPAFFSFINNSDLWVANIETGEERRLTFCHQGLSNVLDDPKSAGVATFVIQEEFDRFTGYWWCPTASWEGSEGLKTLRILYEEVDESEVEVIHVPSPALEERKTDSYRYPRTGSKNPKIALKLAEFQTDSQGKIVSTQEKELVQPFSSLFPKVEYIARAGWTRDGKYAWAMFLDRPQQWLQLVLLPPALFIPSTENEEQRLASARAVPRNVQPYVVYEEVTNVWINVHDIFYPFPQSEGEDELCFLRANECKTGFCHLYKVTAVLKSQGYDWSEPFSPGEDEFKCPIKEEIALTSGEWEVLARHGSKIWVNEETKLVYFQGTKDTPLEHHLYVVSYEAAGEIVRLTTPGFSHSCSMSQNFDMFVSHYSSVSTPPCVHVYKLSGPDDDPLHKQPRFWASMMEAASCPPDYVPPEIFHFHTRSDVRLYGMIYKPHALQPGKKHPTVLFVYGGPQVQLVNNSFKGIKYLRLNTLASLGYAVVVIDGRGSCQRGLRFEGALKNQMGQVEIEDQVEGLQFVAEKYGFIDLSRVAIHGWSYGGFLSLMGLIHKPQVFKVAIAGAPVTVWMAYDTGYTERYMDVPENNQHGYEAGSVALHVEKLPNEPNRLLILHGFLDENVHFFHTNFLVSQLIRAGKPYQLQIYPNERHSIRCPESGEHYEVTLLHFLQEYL
Series [4] can be described thus: Half life in rat at 1 mg/kg, po. Type of series: ADME, organism-based. Details: dose 1 mg/kg, route oral. Conditions: in vivo. In short, it runs like this: (§1)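 Single doses to rats (n = 3) and dogs (n = 4), intravenous 0.1 mg/kg and oral 1.0 mg/kg. Plasma obtained from serial blood samples and deproteinized with acetonitrile containing an internal standard. Supernatant diluted with 0.01 mol/L ammonium acetate. Drug quantified by LC/MS/MS. Values given as mean ± deviation.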

A short description of series [5]: Half life in dog at 1 mg/kg, po. Type of series: ADME, organism-based, Canis lupus familiaris. Details: dose 1 mg/kg, route oral. The conditions noted are these: in vivo. The procedure, abridged: as §1
Series [6] can be described thus: Bioavailability in rat at 0.1 mg/kg, iv and 1 mg/kg, po. Type of series: ADME, organism-based. The conditions noted are these: in vivo. The procedure, abridged: as §1
Series [7] can be described thus: Bioavailability in dog at 0.1 mg/kg, iv and 1 mg/kg, po. In kind it is ADME, organism-based, Canis lupus familiaris. Conditions: in vivo. The procedure, abridged: as §1
Series [8] is described as follows: Metabolic stability in rat liver microsomes assessed as compound remaining at 1 uM after 20 mins relative to basal level. Type of series: ADME, Microsome. The conditions noted are these: read-out: Stability. The procedure, abridged: (§2)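 Rat, dog or human hepatic microsomes ([…] final) mixed on ice with 1 μmol/L compound. Reaction started with NADPH and run 20 min at 37 °C, then stopped with ice-cold acetonitrile. Zero-time controls stopped before compound addition. Supernatant analysed by HPLC-UV. Result given as % remaining.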
Background: Liver microsomes are vesicles of endoplasmic reticulum, rich in cytochrome P450 enzymes.

Series [9] is described as follows: Metabolic stability in dog liver microsomes assessed as compound remaining at 1 uM after 20 mins relative to basal level. Type of series: ADME, Canis lupus familiaris, Microsome. Conditions: read-out: Stability. In short, it runs like this:
as §2

Series [10] in a line: Metabolic stability in human liver microsomes assessed as compound remaining at 1 uM after 20 mins relative to basal level. In kind it is ADME, Microsome. The conditions noted are these: read-out: Stability. The procedure, abridged: as §2
Series [11] in a line: Solubility of the compound at pH 1.2 after 2 hrs. Type of series: physicochemical. Conditions: buffer. The procedure, abridged: (§3)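 Thermodynamic solubility in Japanese Pharmacopoeia 15th ed. first fluid (pH 1.2) or second fluid (pH 6.8), incubated 2 h at 37 °C. Precipitate removed by filtration and filtrate quantified by HPLC.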
A short description of series [12]: Solubility of the compound at pH 6.8 after 2 hrs. In kind it is physicochemical. The conditions noted are these: buffer. The procedure, abridged: as §3
Series [13] deals with Rattus norvegicus. The experiment in a line: Antidiabetic activity in po dosed fatty Wistar rat assessed as reduction of blood glucose excursion administered 60 mins before glucose challenge by oral glucose tolerance test. In kind it is functional, organism-based. The procedure, abridged: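 Female Wistar fatty rats, 13 weeks old, fasted overnight and grouped by plasma glucose and body weight (n = 6). Oral vehicle (0.5% methylcellulose) or 0.03, 0.1, 0.3 and 1 mg/kg as free base of the monohydrate. Oral glucose 1 g/kg given 1 h later. Tail-vein blood taken at 0, 10, 30 and 60 min. Plasma glucose measured enzymatically and insulin by ELISA.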

For series [14], the species on record is Canis familiaris. The conditions noted are these: Canis lupus familiaris; Plasma; 0.5 mg/kg.

Each structure is given as a SMILES string. Active and inactive are the calls of the source. No cut-off for these calls is given here.

In the case of `Cc1ccc(-c2c(CN)c(CC(C)C)nc(C)c2C(=O)O)cc1`, inhibition in series [1] was half-maximal at 5.6 µM (IC50).

For the compound `CCc1nc(CC(C)(C)C)c(CN)c(-c2ccc(C)cc2)c1C(=O)O`, in series [1], the IC50 (as a rule, the midpoint of a concentration-inhibition curve) worked out at 4 µM.

Consider `Cc1ccc(-c2c(CCC(=O)O)c(C)nc(CC(C)C)c2CN)cc1`, for which the 50% inhibitory concentration (IC50) was 1.1 µM in [1], more than 30 µM in [2] and more than 30 µM in series [3].

Take `Cc1ccc(-c2c(CC(=O)O)c(C)nc(CC(C)(C)C)c2CN)cc1`: the 50% inhibitory concentration (IC50) in series [2] and in [3] was more than 100 µM in each case.

As to `Cc1ccc(-c2c(CN)c(CC(C)(C)C)nc(C)c2C(=O)O)cc1`, inhibition in series [1] was half-maximal at 10 µM (IC50).

As for `Cc1ccc(-c2c(CN)c(CC(C)(C)C)nc(C(C)C)c2C(=O)O)cc1`, the IC50 in series [1] was 1.6 µM.

Regarding `Cc1ccc(-c2c(CN)c(CC(C)(C)C)nc(Cc3ccccc3)c2C(=O)O)cc1`, in [1], the IC50 came out at 0.25 µM.

In [1], `CCCc1nc(CC(C)(C)C)c(CN)c(-c2ccc(C)cc2)c1C(=O)O` displayed an IC50 of 2 µM.

Consider `Cc1ccc(-c2c(CN)c(CC(C)(C)C)nc(CC(C)C)c2C(=O)O)cc1`, for which the 50% inhibitory concentration (IC50) in [1] amounted to 1.5 µM.

As to `CCc1nc(CC(C)(C)C)c(CN)c(-c2ccc(C)cc2)c1CC(=O)O.O`, the IC50 in [1] and in [2] was more than 100 µM throughout. Further, the half-life (commonly the time in which the quantity being followed falls by half) in series [4] was 5.74 h; in series [5] it was 4.97 h. In addition, the bioavailability – broadly, the share of a dose that reaches the circulation, judged against a reference dose that is usually intravenous – in [6] was determined as 53.3%; in series [7] it was 88%. Further, the remaining at 20 min, 1 µM in series [8] stood at 100%; in series [9] it was 96.8%; in series [10] it was 100%. The solubility (usually the concentration that dissolves in the medium under given conditions) at 2 h is more than 1000 µg/mL in series [11] and 930 µg/mL in [12]. Further, the Activity entry in series [13] is “Dose-dependent effect”. For the same compound, the inhibition result in series [14] was “Active”.

Take `Cc1ccc(-c2c(CC(=O)O)c(C)nc(CC(C)C)c2CN)cc1`: the 50% inhibitory concentration (IC50) in [1] was 50 µM; in series [2], more than 30 µM; in series [3] it was more than 30 µM.

In the case of `CCCCc1nc(C)c(C(=O)O)c(-c2ccc(C)cc2)c1CN`, the IC50 in series [1] was 11 µM.

These data come from ChEMBL document CHEMBL1671814, “Discovery of a 3-pyridylacetic acid derivative (TAK-100) as a potent, selective and orally active dipeptidyl peptidase IV (DPP-4) inhibitor” (J Med Chem, 2011).
